# Source: ChEMBL document CHEMBL1240380, “Acinetobacter baumannii increases tolerance to antibiotics in response to monovalent cations” (Antimicrob Agents Chemother, 2010)
# Active and inactive are the calls of the source. No cut-off for these calls is given here.
# Legend:
# [1] = tested on: Acinetobacter baumannii; assay: Antibacterial activity against Acinetobacter baumannii isolate 5191 isolated from human urine; type: functional, organism-based
# [2] = tested on: Acinetobacter baumannii; assay: Antibacterial activity against Acinetobacter baumannii isolate 2824 isolated from human urine; type: functional, organism-based
# [3] = tested on: Acinetobacter baumannii; assay: Antibacterial activity against Acinetobacter baumannii isolate 2898 isolated from human ankle; type: functional, organism-based
# [4] = tested on: Acinetobacter baumannii; assay: Antibacterial activity against Acinetobacter baumannii isolate 510 isolated from human sputum; type: functional, organism-based
# [5] = tested on: Acinetobacter baumannii; assay: Antibacterial activity against Acinetobacter baumannii isolate 4860 isolated from human urine; type: functional, organism-based
# [6] = tested on: Acinetobacter baumannii; assay: Antibacterial activity against Acinetobacter baumannii using MHB medium assessed as bacterial growth at 4.5 mg/L in presence of 150 mM of KCl; type: functional, organism-based
# How it was run: (§1)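 Growth-curve challenge with 150 mM KCl in place of NaCl. Overnight cultures were diluted 1:100 in NaCl-free MHB and grown to OD600 0.4. They were then diluted to 10^5 CFU/ml in MHB with or without 150 mM KCl, plus antibiotic. Cultures ran in triplicate for 12 h at 37°C with shaking at 180 rpm, and OD600 was read every 2 h.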
# [7] = tested on: Acinetobacter baumannii; assay: Antibacterial activity against Acinetobacter baumannii ATCC 17978 assessed as bacterial growth at 4.5 mg/L in presence of 150 mM NaCl; type: functional
# How it was run: (§2)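 Overnight cultures were diluted 1:100 in NaCl-free MHB and grown to OD600 0.4. They were then diluted to 10^5 CFU/ml in MHB with or without 150 mM NaCl, plus or minus antibiotic. Growth was run in triplicate for 12 h at 37°C with shaking at 180 rpm, and OD600 was read every 2 h.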
# [8] = tested on: Acinetobacter baumannii; assay: Antibacterial activity against Acinetobacter baumannii using MHB medium with 150 mM assessed as bacterial growth at 4.5 mg/L after 12 hrs in presence of 30 mg/L efflux pump inhibitor PAbetaN; type: functional, organism-based
# [9] = tested on: Acinetobacter baumannii; assay: Antibacterial activity against Acinetobacter baumannii ATCC 17978 isolated from human CSF; type: functional, organism-based
# [10] = tested on: Acinetobacter baumannii; assay: Antibacterial activity against Acinetobacter baumannii using MHB medium assessed as bacterial growth at 4.5 mg/L after 12 hrs in presence of 30 mg/L efflux pump inhibitor PAbetaN; type: functional, organism-based
# [11] = tested on: Acinetobacter baumannii; assay: Antibacterial activity against Acinetobacter baumannii using MHB medium assessed as bacterial growth at 0.75 mg/L in presence of 150 mM of KCl; type: functional, organism-based; how it was run: as §1
# [12] = tested on: Acinetobacter baumannii; assay: Antibacterial activity against Acinetobacter baumannii using MHB medium with 150 mM assessed as bacterial growth at 1.5 mg/L after 12 hrs in presence of 30 mg/L efflux pump inhibitor PAbetaN; type: functional, organism-based
# [13] = tested on: Acinetobacter baumannii; assay: Antibacterial activity against Acinetobacter baumannii isolate 2824 using MHB medium after 24 hrs; type: functional, organism-based
# How it was run: (§3)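 MIC by CLSI broth microdilution in MHB, with the medium supplemented with 150 mM NaCl where indicated. The read-out was taken after 24 h of drug exposure.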
# [14] = tested on: Acinetobacter baumannii; assay: Antibacterial activity against Acinetobacter baumannii isolate 5191 using MHB medium with 150 mM NaCl after 24 hrs; type: functional, organism-based; how it was run: as §3
# [15] = tested on: Acinetobacter baumannii; assay: Antibacterial activity against Acinetobacter baumannii ATCC 17978 assessed as bacterial growth at 0.75 mg/L in presence of 150 mM NaCl; type: functional; how it was run: as §2
# [16] = tested on: Acinetobacter baumannii; assay: Antibacterial activity against Acinetobacter baumannii isolate 5191 using MHB medium with 150 mM NaCl assessed as bacterial growth at 0.75 mg/L after 12 hrs; type: functional, organism-based; how it was run: as §2
# [17] = tested on: Acinetobacter baumannii; assay: Antibacterial activity against Acinetobacter baumannii isolate 4860 using MHB medium assessed as bacterial growth at 0.75 mg/L after 12 hrs; type: functional, organism-based; how it was run: as §2
# [18] = tested on: Acinetobacter baumannii; assay: Antibacterial activity against Acinetobacter baumannii isolate 4860 using MHB medium after 24 hrs; type: functional, organism-based; how it was run: as §3
# [19] = tested on: Acinetobacter baumannii; assay: Antibacterial activity against Acinetobacter baumannii isolate 2898 using MHB medium assessed as bacterial growth at 0.75 mg/L after 12 hrs; type: functional, organism-based; how it was run: as §2
# [20] = tested on: Acinetobacter baumannii; assay: Antibacterial activity against Acinetobacter baumannii ATCC 17978 using MHB medium after 24 hrs; type: functional; how it was run: as §3
# [21] = tested on: Acinetobacter baumannii; assay: Antibacterial activity against Acinetobacter baumannii isolate 2824 using MHB medium with 150 mM NaCl assessed as bacterial growth at 0.75 mg/L after 12 hrs; type: functional, organism-based; how it was run: as §2
# [22] = tested on: Acinetobacter baumannii; assay: Antibacterial activity against Acinetobacter baumannii ATCC 17978 using MHB medium with 150 mM NaCl after 24 hrs; type: functional; how it was run: as §3
# [23] = tested on: Acinetobacter baumannii; assay: Antibacterial activity against Acinetobacter baumannii isolate 2824 using MHB medium with 150 mM NaCl after 24 hrs; type: functional, organism-based; how it was run: as §3
# [24] = tested on: Acinetobacter baumannii; assay: Antibacterial activity against Acinetobacter baumannii isolate 2824 using MHB medium assessed as bacterial growth at 0.75 mg/L after 12 hrs; type: functional, organism-based; how it was run: as §2
# [25] = tested on: Acinetobacter baumannii; assay: Antibacterial activity against Acinetobacter baumannii isolate 5191 using MHB medium assessed as bacterial growth at 0.75 mg/L after 12 hrs; type: functional, organism-based; how it was run: as §2
# [26] = tested on: Acinetobacter baumannii; assay: Antibacterial activity against Acinetobacter baumannii isolate 2898 using MHB medium with 150 mM NaCl after 24 hrs; type: functional, organism-based; how it was run: as §3
# [27] = tested on: Acinetobacter baumannii; assay: Antibacterial activity against Acinetobacter baumannii ATCC 17978 using MHB medium with 150 mM NaCl assessed as bacterial growth at 0.75 mg/L after 12 hrs; type: functional, organism-based; how it was run: as §2
# [28] = tested on: Acinetobacter baumannii; assay: Antibacterial activity against Acinetobacter baumannii isolate 4860 using MHB medium with 150 mM NaCl after 24 hrs; type: functional, organism-based; how it was run: as §3
# [29] = tested on: Acinetobacter baumannii; assay: Antibacterial activity against Acinetobacter baumannii isolate 4860 using MHB medium with 150 mM NaCl assessed as bacterial growth at 0.75 mg/L after 12 hrs; type: functional, organism-based; how it was run: as §2
# [30] = tested on: Acinetobacter baumannii; assay: Antibacterial activity against Acinetobacter baumannii isolate 510 using MHB medium after 24 hrs; type: functional, organism-based; how it was run: as §3
# [31] = tested on: Acinetobacter baumannii; assay: Antibacterial activity against Acinetobacter baumannii isolate 510 using MHB medium assessed as bacterial growth at 0.75 mg/L after 12 hrs; type: functional, organism-based; how it was run: as §2
# [32] = tested on: Acinetobacter baumannii; assay: Antibacterial activity against Acinetobacter baumannii isolate 510 using MHB medium with 150 mM NaCl assessed as bacterial growth at 0.75 mg/L after 12 hrs; type: functional, organism-based; how it was run: as §2
# [33] = tested on: Acinetobacter baumannii; assay: Antibacterial activity against Acinetobacter baumannii ATCC 17978 using MHB medium assessed as bacterial growth at 0.75 mg/L after 12 hrs; type: functional, organism-based; how it was run: as §2
# [34] = tested on: Acinetobacter baumannii; assay: Antibacterial activity against Acinetobacter baumannii using MHB medium with NaCl in presence of efflux pump inhibitor PAbetaN; type: functional, organism-based
# How it was run: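 Cells in MHB with or without 150 mM NaCl were pretreated with 60 mg/liter PAβN for 30 min at room temperature before antibiotic was added. Cultures at 10^5 CFU/ml were then grown in triplicate for 12 h at 37°C with shaking at 180 rpm, and OD600 was monitored every 2 h.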
# [35] = tested on: Acinetobacter baumannii; assay: Antibacterial activity against Acinetobacter baumannii isolate 2898 using MHB medium after 24 hrs; type: functional, organism-based; how it was run: as §3
# [36] = tested on: Acinetobacter baumannii; assay: Antibacterial activity against Acinetobacter baumannii isolate 510 using MHB medium with 150 mM NaCl after 24 hrs; type: functional, organism-based; how it was run: as §3
# [37] = tested on: Acinetobacter baumannii; assay: Antibacterial activity against Acinetobacter baumannii isolate 5191 using MHB medium after 24 hrs; type: functional, organism-based; how it was run: as §3
# [38] = tested on: Acinetobacter baumannii; assay: Antibacterial activity against Acinetobacter baumannii isolate 2898 using MHB medium with 150 mM NaCl assessed as bacterial growth at 0.75 mg/L after 12 hrs; type: functional, organism-based; how it was run: as §2
# [39] = tested on: Acinetobacter baumannii; assay: Antibacterial activity against Acinetobacter baumannii using MHB medium assessed as bacterial growth at 1.5 mg/L after 12 hrs in presence of 30 mg/L efflux pump inhibitor PAbetaN; type: functional, organism-based
# [40] = tested on: Acinetobacter baumannii; assay: Antibacterial activity against Acinetobacter baumannii ATCC 17978 assessed as bacterial growth at 1.125 mg/L in presence of 150 mM NaCl; type: functional
# How it was run: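 Strain grown overnight, diluted 1:100 in MHB without NaCl and grown to OD600 0.4. Then diluted to 10^5 CFU/ml in MHB supplemented with 150 mM NaCl, with or without gentamicin 1.125 mg/liter. Incubated 12 h at 37°C with shaking at 180 rpm, in triplicate. Growth followed by OD600 every 2 h.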
compound,measurement,setting,value
CO/N=C(\C(=O)N[C@@H]1C(=O)N2C(C(=O)O)=C(CSc3nc(=O)c(O)nn3C)CS[C@H]12)c1csc(N)n1,Activity,[1],inactive
same,Activity,[2],inactive
same,Activity,[3],inactive
same,Activity,[4],inactive
same,Activity,[5],inactive
NCC[C@H](O)C(=O)N[C@@H]1C[C@H](N)[C@@H](O[C@H]2O[C@H](CN)[C@@H](O)[C@H](O)[C@H]2O)[C@H](O)[C@H]1O[C@H]1O[C@H](CO)[C@@H](O)[C@H](N)[C@H]1O,Activity,[1],inactive
same,Activity,[2],inactive
same,Activity,[3],inactive
same,Activity,[6],inactive
same,Activity,[4],inactive
same,Activity,[7],inactive
same,Activity,[8],inactive
same,Activity,[9],Active
same,Activity,[5],inactive
same,Activity,[10],Active
COLISTIN,Activity,[11],inactive
same,Activity,[12],inactive
same,MIC,[13],0.75 µg/mL
same,MIC,[14],1.5 µg/mL
same,Activity,[15],inactive
same,Activity,[16],inactive
same,Activity,[17],Active
same,MIC,[18],2 µg/mL
same,Activity,[19],Active
same,MIC,[20],0.75 µg/mL
same,Activity,[21],inactive
same,MIC,[22],1.5 µg/mL
same,MIC,[23],1.5 µg/mL
same,Activity,[24],Active
same,Activity,[25],Active
same,MIC,[26],1.5 µg/mL
same,Activity,[27],inactive
same,MIC,[28],1.5 µg/mL
same,Activity,[29],inactive
same,MIC,[30],0.75 µg/mL
same,Activity,[31],Active
same,Activity,[32],inactive
same,Activity,[33],Active
same,MIC,[34],> 4 µg/mL
same,MIC,[35],1 µg/mL
same,MIC,[36],1.5 µg/mL
same,MIC,[37],0.75 µg/mL
same,Activity,[38],inactive
same,Activity,[39],inactive
C[C@H]1[C@H](NC(=O)/C(=N\OC(C)(C)C(=O)O)c2csc(N)n2)C(=O)N1S(=O)(=O)O,Activity,[1],inactive
same,Activity,[2],inactive
same,Activity,[3],inactive
same,Activity,[4],inactive
same,Activity,[9],inactive
same,Activity,[5],inactive
CC(C)(O/N=C(\C(=O)N[C@@H]1C(=O)N2C(C(=O)[O-])=C(C[n+]3ccccc3)CS[C@H]12)c1csc(N)n1)C(=O)O,Activity,[1],inactive
same,Activity,[2],inactive
same,Activity,[3],inactive
same,Activity,[4],inactive
same,Activity,[5],inactive
GENTAMICIN,Activity,[1],inactive
same,Activity,[2],inactive
same,Activity,[3],inactive
same,Activity,[4],inactive
same,Activity,[9],Active
same,Activity,[5],inactive
same,Activity,[40],inactive
CO/N=C(\C(=O)N[C@@H]1C(=O)N2C(C(=O)O)=C(COC(C)=O)CS[C@H]12)c1csc(N)n1,Activity,[1],inactive
same,Activity,[2],inactive
same,Activity,[3],inactive
same,Activity,[4],inactive
same,Activity,[5],inactive
